The subject of assay [1] is DC3F/AD. As to the kind of experiment: Percent of cell viability remaining after incubating with a 10 uM concentration. It is filed as functional, Cricetulus griseus. The gist of the method: (§1)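 Cells were grown with modulator alone for 4 days under the same conditions as the chemosensitivity assay, and read by MTT. Viability = (absorbance with modulator/absorbance of control cells) × 100. "tox" marks viability below 25%.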

Assay [2] relates to P388. Nature of the assay: Antitumor activity of vincristine against P388 leukemia cell line in mice at a dose of 50 mg/kg. In kind it is functional, Mus musculus.
Assay [3] deals with DC3F/AD. Nature of the assay: In vitro activity in DC-3F/AD cell line(Ratio of IC50(actinomycin D alone) / IC50(actinomycin D + modulator) at a concentration of 5 uM.
Assay [4] relates to KB. Nature of the assay: Percent of cell viability remaining after incubating the cells with the modulator alone. It is filed as functional, Homo sapiens. Also noted: concentration or dose not given beside the values. The gist of the method:
as §1

In assay [5] the test system is DC3F/AD. As to the kind of experiment: Percent of cell viability remaining after incubating the cells with the modulator alone a concentration of 5 uM. It is filed as functional, Cricetulus griseus. An outline of the steps:
as §1

For assay [6], the system named is P388. As to the kind of experiment: Antitumor activity of vincristine against P388 leukemia cell line in mice at a dose of 100 mg/kg. In kind it is functional, Mus musculus.
Assay [7] relates to DC3F/AD. As to the kind of experiment: Increase in adriamycin uptake in modulator-treated cells relative to untreated cells at a concentration of 5 uM. It is filed as functional, Cricetulus griseus. The gist of the method:
(§2)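 DC-3F/AD or KB-A1 cells (5 × 10⁶/mL) were incubated at 37 °C for 5 h with 50 μM adriamycin plus modulator (2.5–10 μM range). ADR fluorescence of 10 000 cells was read by flow cytometry at 4 °C with 488 nm argon-laser excitation. The value is the increase in mean fluorescence of treated cells over untreated cells.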

For assay [8], the system named is KB. As to the kind of experiment: Increase in adriamycin uptake in modulator-treated cells relative to untreated KB-A1 cells at a concentration of 5 uM. In kind it is functional, Homo sapiens. An outline of the steps:
as §2

The test system of assay [9] is DC3F/AD. Nature of the assay: In vitro activity in DC-3F/AD cell line Ratio of IC50(actinomycin D alone) / IC50(actinomycin D + modulator) at a concentration of 10 uM.
Assay [10] relates to DC3F/AD. Nature of the assay: Increase in adriamycin uptake in modulator-treated cells relative to untreated cells at a concentration of 10 uM. In kind it is functional, Cricetulus griseus. The gist of the method:
as §2

Assay [11] deals with KB. Nature of the assay: In vitro activity in KB-A1 cell line activity expressed as fold reversion (Ratio of IC50(adriamycin alone) / IC50(adriamycin + modulator) at a concentration of 5 uM. In kind it is functional, Homo sapiens. An outline of the steps:
(§3)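 Human epidermoid KB-A1 cells (Pgp-overexpressing) were grown in RPMI 1640 with 10% FCS and 10 mM HEPES (pH 7.4). They were exposed for 4 days to adriamycin (nine graded concentrations, in triplicate) with or without 5 μM modulator. IC50 was read by the MTT assay. Fold reversion = IC50(ADR alone)/IC50(ADR + modulator).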

In assay [12] the test system is KB. Nature of the assay: Compound was evaluated for the in vitro activity in KB-A1 cell line)Activity expressed as fold reversion (Ratio of IC50(adriamycin alone) / IC50(adriamycin + modulator) at a concentration of 5 uM. It is filed as functional, Homo sapiens. The gist of the method: as §3
Assay [13] relates to KB. As to the kind of experiment: Compound was evaluated for the in vitro activity in KB-A1 cell line. Activity expressed as fold reversion (Ratio of IC50(adriamycin alone) / IC50(adriamycin + modulator) at a concentration of 5 uM. In kind it is functional, Homo sapiens. The gist of the method: as §3

SMILES strings stand for the structures.

As for `C=CCNc1nc(NCC=C)nc(N2CCC(NCC3c4ccccc4CCc4ccccc43)CC2)n1`, the Viability came out at 54% in the assay with DC3F/AD [1], 68% in the assay with KB [4] and 98% in the assay with DC3F/AD [5]. For the same compound, the T/C with P388 [2] is given as 161%; in the assay on P388 [6], 167%. Moreover, the Fold reversion with DC3F/AD [3] was found to be 3144; with DC3F/AD [9], 6021; with KB [11] it was 252. Also, the Increase amounted to 33 in the assay with DC3F/AD [7], 53.6 with KB [8] and 38.3 in the assay with DC3F/AD [10].
On to `C=CCNc1nc(NCC=C)nc(N2CCC(NCC(c3ccccc3)S(=O)(=O)c3ccccc3)CC2)n1` (stereo unspecified), for which the Viability in the assay on DC3F/AD [1] turned out to be 92%; with KB [4], 115%; in the assay on DC3F/AD [5] it was 107%. Besides, the Fold reversion was 139 in the assay with DC3F/AD [3], 277 in the assay with KB [12] and 817 with DC3F/AD [9]. For the same compound, the figures for the Increase in the assay with DC3F/AD [7], in the assay with KB [8] and in the assay with DC3F/AD [10] were 21.2, 41.9 and 29, respectively.
As to `C=CCNc1nc(NCC)nc(N2CCC(NCC3c4ccccc4CCc4ccccc43)CC2)n1`, the Viability in the assay on DC3F/AD [1] amounted to 64%; with KB [4] it was 58%; in the assay on DC3F/AD [5] it was 114%. In addition, the T/C in the assay with P388 [2] is given as 190%; in the assay with P388 [6] it was 174%. Besides, the Fold reversion with DC3F/AD [3] came out at 2499; in the assay on DC3F/AD [9], 10684; in the assay on KB [11] it was 201. In addition, the Increase was 23.1 in the assay with DC3F/AD [7], 45.9 in the assay with KB [8] and 24.9 with DC3F/AD [10].
`C=CCNc1nc(NCC=C)nc(NCCN2CCN(C3c4ccccc4CCc4ccccc43)CC2)n1`: the Fold reversion in the assay on KB [13] and in the assay on DC3F/AD [9] was <25 each time. For the same compound, the results for the Increase in the assay on DC3F/AD [7], in the assay with KB [8] and with DC3F/AD [10] were 10.2, 26.2 and 10.5, respectively.
On to `C=CCN(CC=C)c1nc(N(CC=C)CC=C)nc(N2CCC(NCC(c3ccccc3)c3ccccc3)CC2)n1`, for which the Viability in the assay on DC3F/AD [1] was 65%; with KB [4], 78%; with DC3F/AD [5], 74%. Further, the Fold reversion in the assay on DC3F/AD [3], in the assay on KB [12] and with DC3F/AD [9] was 1 each time.
As for `C=CCNc1nc(NCC=C)nc(N2CCC(NCC3c4ccccc4C=Cc4ccccc43)CC2)n1`, the T/C in the assay with P388 [2] was found to be 196%; in the assay on P388 [6], 172%. Also, the results for the Fold reversion with DC3F/AD [3], in the assay on DC3F/AD [9] and in the assay on KB [11] were 1420, <25 and 640, respectively. The Viability in the assay on KB [4] is reported as 31%; in the assay on DC3F/AD [5] it was 86%. Moreover, the Increase in the assay on DC3F/AD [7] was determined as 24.5; in the assay with KB [8], 59.2; with DC3F/AD [10], 25.8.
With `C=CCNc1nc(NCC=C)nc(N2CCN(C3c4ccccc4CCc4ccccc43)CC2)n1`, the figures for the Viability in the assay on DC3F/AD [1], in the assay on KB [4] and with DC3F/AD [5] were 87%, 108% and 92%, respectively. Besides, the Fold reversion with DC3F/AD [3] worked out at 309; in the assay on KB [13] it was 36; in the assay with DC3F/AD [9], 455. Further, the Increase in the assay with DC3F/AD [7] is on record as 16.9; in the assay with KB [8] it was 11.2; in the assay on DC3F/AD [10] it was 19.3.
Regarding `C=CCNc1nc(NCC=C)nc(N2CCN(NCC3c4ccccc4CCc4ccccc43)CC2)n1`, the Viability stood at 81% with DC3F/AD [1], 96% in the assay on KB [4] and 87% with DC3F/AD [5]. Also, the Fold reversion in the assay with DC3F/AD [3] came to 329; in the assay with KB [12], 93; in the assay on DC3F/AD [9] it was 1159. Also, the Increase in the assay on DC3F/AD [7] was 21.1; in the assay on KB [8], 22.8; in the assay with DC3F/AD [10] it was 28.2.
With `C=CCNc1nc(NCC=C)nc(NCC(O)CN2CCN(C3c4ccccc4CCc4ccccc43)CC2)n1` (stereo unspecified), the Fold reversion in the assay with DC3F/AD [3], in the assay on KB [13] and with DC3F/AD [9] was <25 in each case. Moreover, the Increase with DC3F/AD [7] came to 24.3; with KB [8], 29.2; in the assay on DC3F/AD [10] it was 27.6.

What is called T/C is the ratio of treated to control.

Source of the values: ChEMBL document CHEMBL1126298, “New triazine derivatives as potent modulators of multidrug resistance” (1992).
